Measurements: ChEMBL document CHEMBL1136404, “Synthesis and biological evaluation of new UDP-GalNAc analogues for the study of polypeptide-alpha-GalNAc-transferases” (Bioorg Med Chem Lett, 2003)

Key:
[1] = Inhibitory activity against GalNAc transferase 1 at a concentration of 1000 uM
Procedure, shortened: (§1)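 Bovine ppGalNAc-T1 (EC 2.4.1.41), secreted 6His-tagged protein from baculovirus-infected insect cells, Ni-NTA purified (0.5 U/mg). Stopped with ice-cold water; glycopeptide recovered on C18 cartridge, eluted with methanol, scintillation counted. Inhibition reported as relative %.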

[2] = Inhibitory activity against GalNAc transferase 1 at a concentration of 20 uM; procedure, shortened: as §1
[3] = Inhibitory activity against GalNAc transferase 1 at a concentration of 200 uM; procedure, shortened: as §1

inhibition [1]	inhibition [2]	inhibition [3]	Structure (SMILES)
72%	0%	7%	COC1C(CO)OC(OP(=O)(O)OP(=O)(O)OC[C@H]2OC(n3ccc(=O)[nH]c3=O)[C@H](O)[C@@H]2O)C(NC(C)=O)C1O (some centres not stated)
74%	0%	30%	COC1C(O)C(CO)OC(OP(=O)(O)OP(=O)(O)OC[C@H]2OC(n3ccc(=O)[nH]c3=O)[C@H](O)[C@@H]2O)C1NC(C)=O (some centres not stated)
79%	0%	39%	CC(=O)N[C@@H]1[C@H](OP(=O)(O)OP(=O)(O)OC[C@H]2O[C@@H](n3ccc(=O)[nH]c3=O)[C@H](O)[C@@H]2O)O[C@@H](CO)[C@H](O)[C@H]1O
76%	0%	17%	COCC1OC(OP(=O)(O)OP(=O)(O)OC[C@H]2OC(n3ccc(=O)[nH]c3=O)[C@H](O)[C@@H]2O)C(NC(C)=O)C(O)C1O (some centres not stated)
